# Bioassay records as filed in PubChem BioAssay.
# CHRM5 antagonist = antagonists of human muscarinic M5 receptor (CHRM5). P08912. CHO-hM5 cells, Fluo-8 calcium fluorescence, ACh EC80. inhibition, % at 3 µM. actives 0.59% (n = 360,000). AID 624040;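 active = inhibition above a per-plate cutoff, the mean of that plate's test compounds plus 3 SD, cut at about 27% in these data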;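 note: 0% = acetylcholine EC80 with DMSO and 100% = DMSO without agonist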
# M4 PAM = positive allosteric modulators of human muscarinic M4 receptor; P08173; CHO-K1 hM4/Gqi5, Fluo-8 calcium fluorescence, ACh EC20; 0% = ACh EC20, 100% = maximal ACh; activation, % at 3 µM; actives 0.4% (n = 360,000);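 active = activation above its plate's cutoff, the mean activation of sample wells plus 3 SD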
# Target sequence (P08173 whole entry, looked up): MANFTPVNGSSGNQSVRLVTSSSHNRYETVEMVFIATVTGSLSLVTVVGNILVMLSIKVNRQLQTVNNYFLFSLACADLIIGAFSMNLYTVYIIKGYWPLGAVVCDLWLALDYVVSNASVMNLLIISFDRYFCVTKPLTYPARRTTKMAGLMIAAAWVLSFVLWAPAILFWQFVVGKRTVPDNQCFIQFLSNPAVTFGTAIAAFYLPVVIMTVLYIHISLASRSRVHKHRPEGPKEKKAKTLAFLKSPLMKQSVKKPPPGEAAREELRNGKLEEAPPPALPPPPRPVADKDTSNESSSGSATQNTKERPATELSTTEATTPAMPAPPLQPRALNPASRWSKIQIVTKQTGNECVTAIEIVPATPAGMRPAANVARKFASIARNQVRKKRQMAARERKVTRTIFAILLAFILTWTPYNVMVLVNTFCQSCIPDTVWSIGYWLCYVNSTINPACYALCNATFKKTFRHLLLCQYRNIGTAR
# CHRM4 antagonist = CHRM4 antagonism in calcium assay; P08173; CHO-hM4 cells, ACh EC80, Fluo-8 calcium fluorescence; inhibition, % at 3 µM; actives 0.73% (n = 360,000); AID 624125;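 active = inhibition above its plate's cutoff, the mean inhibition of sample wells plus 3 SD, cut at about 27% in these data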;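 note: 0% = acetylcholine EC80 with DMSO and 100% = DMSO without agonist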
# M5 ag = CHRM5 agonism in calcium assay. actives 0.19% (n = 360,000). AID 624037. CHO-K1 hM5 cells, Fluo-8 calcium fluorescence; 0% DMSO wells, 100% maximal acetylcholine response. activation, % at 3 µM;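 active = activation above the run's mean over test compounds plus 3 SD, cut at about 23% in these data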;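 note: signal is peak over basal fluorescence ratio across the kinetic read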
# M4 ag = CHRM4 agonism in calcium assay | activation, % at 3 µM | AID 624127 | P08173 | CHO-K1 hM4/Gqi5, Fluo-8 calcium fluorescence; vehicle 0%, full acetylcholine response 100% | actives 0.14% (n = 360,000);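 active = activation above the run mean over all test wells plus 3 SD, cut at about 32% in these data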;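 note: peak over basal fluorescence ratio per well then scaled between controls; 0% = DMSO wells and 100% = acetylcholine at EC100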
# M5 PAM = potentiates acetylcholine response at human M5 receptor; P08912; CHO-K1 hM5, Fluo-8 calcium, ACh EC20 PAM; 0% = ACh EC20, 100% = ACh EC100; actives 0.3% (n = 360,000); activation, % at 3 µM;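 active = activation above the run cutoff, the mean activation of all test compounds plus 3 SD, cut at about 18% in these data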
#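 Probe or stimulus: acetylcholine, EC20 level; Assay system: human M5 receptor in CHO-K1 cells; Schedule: compound preincubation 140 s before EC20 acetylcholine addition; Technique: intracellular calcium via Fluo-8 fluorescence; Dosing: single-point, 3 µM nominal; Read-out basis: percent activation from peak-over-basal fluorescence ratio, scaled EC20-to-EC100 acetylcholine; Repeats: one well per compound, no replicates.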
# * marks the source's active call; other numbers are inactive results. The list is not random: actives were taken first. Their share in the collection is about 1.8%.
SMILES,CHRM5 antagonist,M4 PAM,CHRM4 antagonist,M5 ag,M4 ag,M5 PAM
COc1ccc(N2CCN(C(=O)CNC(=O)Cn3cnc4sc(C)c(C)c4c3=O)CC2)cc1,5.4,3.4,-6.2,-2.2,-0.1,0.3
CCOc1cc(N2CCOCC2)c(OCC)cc1NC(=O)c1cc(-c2ccco2)nc2ccccc12,22.3,-23.8,28.5*,4.3,17.0,-13.3
COc1cc(CNCc2ccccn2)ccc1OCc1ccc(Cl)cc1Cl,10.7,-21.2,32.9*,-1.7,23.0,-6.2
CCOC(=O)C1CCCN(C(=O)Cc2ccc(C)cc2)C1 (centres undefined),-6.7,0.9,7.8,-2.7,0.4,8.8
O=C(CNC(=O)c1sc2ccccc2c1Cl)NC1CC1,6.0,12.7,-5.8,-4.0,0.6,-0.5
Cc1occc1C(=O)Nc1ccc(Br)cc1F,-5.8,7.1,4.2,-3.1,0.3,29.6*
CCCCN(C(=O)c1c(C)noc1C)c1c(N)n(CCC)c(=O)[nH]c1=O,-4.3,2.9,2.5,3.3,1.2,3.8
COc1cccc(C(=O)COc2ccc(NC(=O)c3ccccc3)cc2)c1,-6.5,6.0,-8.7,-0.8,11.2,-3.1
CCCn1c(SCC(=O)NC(C)(C)C)nnc1-c1ccco1,3.9,-2.5,1.0,-2.2,2.2,-2.6
Cc1c(OCC(=O)N[C@@H](Cc2c[nH]c3ccccc23)C(=O)O)ccc2c1oc(=O)c1ccccc12,4.1,-1.3,-7.3,4.5,2.6,-4.9
COc1cc(/C=C2\CC/C(=C\c3ccc(OCCO)c(OC)c3)C2=O)ccc1OCCO,26.1,-10.1,5.7,54.8*,10.1,-17.1
CC(=O)Oc1ccc(N2C(=O)C3C4C=CC(CO)(O4)C3C2=O)cc1 (centres undefined),-5.8,11.7,-6.0,0.4,1.3,3.5
CC(=O)Nc1ccc(Sc2ncccc2C(=O)Nc2ccc(OC(F)(F)F)cc2)cn1,56.9*,-40.5,73.4*,75.9*,141.9*,-17.5
CCOC(=O)c1sc(NC(=O)Nc2cccc(Cl)c2)cc1C,36.9*,-24.2,37.5*,7.3,17.0,-18.0
CCCCC(=O)Nc1ccc2c(c1)nc1n2CCOC1,-5.5,2.2,-9.0,-0.5,0.5,-1.1
COc1ccccc1C(CNC(=O)c1cccc(NS(=O)(=O)c2ccc(C)c(F)c2)c1)N(C)C (centres undefined),66.2*,-7.4,3.1,-8.2,0.4,-35.1
CCCCNC(=S)Nc1ccccc1Cc1ccccc1,-6.3,-0.2,1.3,-4.8,1.4,22.9*
O=C(c1[nH]c(C(F)(F)F)nc1-c1ccccc1)N1CCN(c2c(Cl)cncc2Cl)CC1,14.3,-6.8,3.3,35.8*,45.6*,-6.3
O=C(NCc1cccnc1)C(=O)NCC1CCCO1 (centres undefined),4.3,-1.5,7.3,-2.9,0.8,1.4
O=C(NN=C1CCCC1)c1sc2ccccc2c1Cl,10.5,9.2,-5.8,2.9,1.4,-0.7
COCCNCCOc1ccc(C)cc1[N+](=O)[O-],-9.8,-10.0,10.7,-2.5,0.6,0.7
NC(=O)C1CCN(CC(=O)NC(=O)NC2CCCC2)CC1,9.2,19.6*,-5.9,-0.9,2.3,-1.1
Nc1nc2ccccc2n1S(=O)(=O)c1ccc([N+](=O)[O-])cc1,8.5,-12.6,16.0,-3.2,1.9,-12.0
Cc1cccc(CSC(Nc2ccc(F)cc2)=C(C#N)C#N)c1,29.5*,-13.6,18.1,6.4,11.2,-15.1
Cc1cc(/C=C2\NC(=S)N(C)C2=O)ccc1N1CCCC1,58.9*,-24.8,44.9*,138.5*,81.8*,-22.8
SMILES,CHRM5 antagonist,M4 PAM,CHRM4 antagonist,M5 ag,M4 ag,M5 PAM
CCC(C)NC(=O)C1c2ccccc2C(=O)N1Cc1ccccc1OC (centres undefined),-11.7,10.6,-7.8,2.8,0.2,29.6*
CC(C)CCNC(=O)C1(O)c2ccccc2NC(=O)N1c1ccc(Cl)cc1 (centres undefined),19.6,-7.8,15.5,1.6,5.3,-5.7
CCCc1cc(=O)[nH]c(SCC(=O)N(C)CC(=O)Nc2ccc(C)cc2)n1,-4.1,26.2*,-17.3,-2.5,0.8,23.1*
Cc1sc2ncnc(NCC3COc4ccccc4O3)c2c1C (centres undefined),38.3*,-12.3,32.1*,1.4,10.7,-17.0
O=C(CSc1nncs1)Nc1ccc(N2CCCCC2)cc1,7.5,-0.8,-1.6,6.5,6.2,0.0
Cc1ccccc1CN1C(=O)CN(S(C)(=O)=O)CC1(C)C(=O)NC(C)C (centres undefined),-7.8,2.5,-5.2,1.5,2.5,5.2
Cn1nnnc1SCC(=O)N1c2ccccc2Sc2ccc(Cl)cc21,9.5,-13.2,13.9,-11.9,1.9,-13.0
Cc1cccc(NC(=O)CSc2nccn2Cc2ccco2)c1C,-37.2,18.5*,2.4,-2.2,1.4,19.9*
Cc1cc(NC(=O)COc2ccc(C)c(C)c2)no1,-7.8,3.2,3.4,1.8,1.8,10.6
C=CCC(NC(=O)c1ccc(C#N)cc1)C(=O)NCCC (centres undefined),-1.9,2.1,-7.5,0.9,1.4,18.9*
COc1ccc(NC(=O)c2oc3ccc(S(=O)(=O)N4CCC5(CC4)OCCO5)cc3c2C)cc1,19.5,-9.9,25.9,11.7,32.4*,-24.4
CCOc1ccc(S(=O)(=O)N2CCCC(C(=O)NCC3CCCO3)C2)cc1Cl (centres undefined),-0.4,11.3,-21.7,-3.1,2.8,-2.9
COc1ccc(C(=O)COC(=O)C(CCSC)NS(=O)(=O)c2ccc(Cl)cc2)cc1 (centres undefined),12.4,-23.5,27.4*,1.1,18.8,-15.1
CCc1ccc(Nc2n[n+](-c3ccccc3)c(-c3ccc(N(CC)CC)cc3)s2)cc1,35.6*,-9.0,29.5*,18.6,42.0*,-15.8
CCOC(=O)N1CCC(C(=O)NNC(=O)c2ccc(Cl)cc2Cl)CC1,0.6,5.8,-2.1,-1.7,-0.4,0.7
CC1CCCN(C(=O)c2ccc(Br)c(S(=O)(=O)N3CCOCC3)c2)C1 (centres undefined),8.0,-0.6,-6.8,4.5,1.4,-4.5
COc1ccc2ccccc2c1-c1sc(Nc2ccccc2)n[n+]1-c1ccc(F)cc1,35.5*,-7.9,9.1,28.1*,32.1*,-32.7
O=c1[nH]c(C2CCN(S(=O)(=O)c3ccc(S(=O)(=O)NC4CC4)cc3)CC2)nc2c1nnn2Cc1ccccc1,6.8,-21.4,62.9*,-4.1,1.6,3.2
NC(=O)c1nsc(C(=O)N(c2ccc3c(c2)OCO3)C(C(=O)NCC2CCCO2)c2ccc(F)cc2)c1N (centres undefined),22.2,23.5*,20.1,0.9,15.1,18.8*
O=C(CSc1n[nH]c(-c2cccnc2)n1)Nc1ccccc1C(F)(F)F,0.3,14.5,-14.2,-2.5,4.1,1.3
